The values below come from article PMC8813707 (Clinical Pharmacokinetics, 2021).

Like-named read-outs stand apart in the source and are kept apart here.

The test system of one data set is NPR-B. Put plainly: Vosoritide-neutralizing antibodies. The class given is cell-based, human. To be noted: phase III, all time points tested. A digest of the protocol:
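Run only on confirmed TAb-positive sera. Frozen NIH/3T3 cells cultured overnight (DMEM high glucose + 10% FBS, 37°C, 5% CO2). Cells stimulated with 5 ng/mL drug in diluted serum; cellular cGMP read by ELISA, where signal is inverse to cGMP. Screening cut point: upper 95th percentile of pretreatment sera. Positives confirmed by immunodepletion on drug-conjugated magnetic beads. LOD 227 ng/mL.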

The test system of data set [1] is collagen type X marker (CXM). The data set can be described thus: Serum collagen type X marker. The class given is in vivo, human. The gist of the method: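 Serum CXM measured by electrochemiluminescence sandwich assay. Streptavidin plates were blocked, then coated with biotinylated anti-collagen X NC1 SOMAmer capture. Standard was recombinant human collagen X NC1; sera diluted 1:100. Detection used ruthenium-labelled mouse mAb. Values read from a 4PL curve (1/Y² weighting); LOD 914 pg/mL neat serum. Individual mean CXM (day 10–183, phase II) fitted by sigmoid Emax versus individual mean Cmax or AUC0-t.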

In data set [2] the test system is patients with achondroplasia. The class given is in vivo, human. Conditions: phase II, initial 6 months, visit-matched; the single patient with high exposure.
In data set [3] the target is urine cGMP (activity through the target receptor NPR-B). Put plainly: Urine cGMP normalized to creatinine. The class given is in vivo, human. A digest of the protocol:
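Urine collected predose and 1, 2 and 4 h postdose. Phase II: initial 6 months plus months 12, 18 and 24. Phase III: days 1–3 and weeks 6, 26 and 52. cGMP measured (LLOQ 138 pmol/mL neat urine) and normalised to creatinine. Maximum postdose increase is taken over the same-visit predose value; negative if predose is maximal. Fitted against visit-matched Cmax/AUC (non-estimable set to zero): sigmoid Emax (phase II) or Emax with h=1 (phase III).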

For data set [4], the system named is patients with achondroplasia. Conditions: phase II, children with achondroplasia, daily dose of 15 µg/kg, up to 42 months; cited from earlier work.
Data set [5] can be described thus: Vosoritide plasma pharmacokinetics, phase II study. The class given is in vivo, human. A digest of the protocol:
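Phase II, daily s.c. doses 2.5–30 µg/kg. Plasma measured by validated ELISA: murine monoclonal anti-drug IgG capture, rabbit polyclonal anti-CNP IgG detection. Full sampling on days 1, 10, 29, 85 and 183, predose and 5–180 min postdose. Non-compartmental analysis used linear-up/log-down trapezoids. Below-LLOQ values before Tmax set to zero; those after Tmax censored.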

A short description of data set [6]: Vosoritide plasma pharmacokinetics, phase III study. The class given is in vivo, human. The gist of the method: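 Phase III, 15 µg/kg s.c. once daily. Full plasma sampling at day 1, week 26 and week 52: predose and 5, 15, 30, 45, 60, 90 and 120 min. Sparse sampling at weeks 13 and 39. Parameters from non-compartmental analysis with linear-up/log-down trapezoids. Effects of sex, body weight, age, race and anti-drug antibodies on exposure were evaluated.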

For data set [7], the system named is patients with achondroplasia. Put plainly: Change from baseline in annualized growth velocity. The class given is in vivo, human. A digest of the protocol: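 Phase II: once-daily subcutaneous dosing at 2.5–30 µg/kg. Change in AGV from baseline to day 183 fitted by sigmoid Emax (E0, Emax, EC50, Hill h) against individual mean Cmax or AUC0-t, each averaged per patient over all PK visit days. Phase III (15 µg/kg) exposure–AGV also analysed. Estimates given with 95% CIs.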

The test system of data set [8] is total anti-vosoritide antibody (TAb). The data set can be described thus: Total anti-vosoritide antibodies. The class given is in vivo, human. To be noted: phase III; p > 0.8 for difference in estimated mean Cmax and AUC0-∞ by TAb status, t-test.
The conditions of data set [9]: endogenous CNP in humans; cited from earlier work.
[10] abbreviates: phase II, the single patient with high individual mean exposure.

For `CC[C@H](C)[C@@H]1NC(=O)[C@H](CCCNC(=N)N)NC(=O)[C@H](CC(=O)O)NC(=O)[C@H](CC(C)C)NC(=O)[C@H](CCCCN)NC(=O)[C@H](CC(C)C)NC(=O)CNC(=O)[C@H](Cc2ccccc2)NC(=O)[C@@H](NC(=O)CNC(=O)[C@H](CCCCN)NC(=O)[C@H](CO)NC(=O)[C@H](CC(C)C)NC(=O)CNC(=O)[C@H](CCCCN)NC(=O)[C@H](CCCCN)NC(=O)[C@H](CC(N)=O)NC(=O)[C@H](C)NC(=O)CNC(=O)[C@H](CCCCN)NC(=O)[C@H](Cc2ccc(O)cc2)NC(=O)[C@H](CCCCN)NC(=O)[C@H](CCCNC(=N)N)NC(=O)[C@H](C)NC(=O)[C@H](CC(N)=O)NC(=O)[C@@H]2CCCN2C(=O)[C@H](Cc2c[nH]cn2)NC(=O)[C@H](CCC(=O)O)NC(=O)[C@H](CCC(N)=O)NC(=O)CNC(=O)[C@@H]2CCCN2)CSSC[C@@H](C(=O)O)NC(=O)CNC(=O)[C@H](CC(C)C)NC(=O)CNC(=O)[C@H](CO)NC(=O)[C@H](CCSC)NC(=O)[C@H](CO)NC(=O)CNC1=O` [vosoritide], in the data set with NPR-B, the “NAb status of TAb-positive patients” value is “negative”. The “correlation between plasma exposure and mean CXM concentration” value in [1] (phase II, 24 months of daily dosing, 15 and 30 µg/kg, linear regression, p = 0.98 for Cmax, p = 0.99 for AUC0-60min) was “no significant correlation”. For the same compound, the “mean CXM from day 10 to day 183 of one patient” value in [1] (setting [10]) was 12,200 pg/mL. In addition, the “relationship between exposure and mean CXM concentrations” value in data set [1] (phase III, 15 µg/kg, week 13 to week 52, linear regression, p = 0.74 for Cmax, p = 0.58 for AUC0-60min) is listed as “lack of relationship”. In addition, in data set [1] (sigmoid Emax model vs individual mean AUC0-t, day 10 to day 183, phase II, MPE), the “EC50 (AUC0-t producing half maximal effect on CXM)” value was 51700 pg·min/mL. In data set [2], the “maximum decrease in DBP of one patient” value is recorded as −2 mmHg, the “maximum decrease in SBP of one patient” value is reported as −7 mmHg and the “maximum increase in HR of one patient” value was found to be 39 bpm. Moreover, in [3] (Emax model (h = 1) vs visit-matched AUC0-60min, phase III, 15 µg/kg, MPE), the “EC50 (AUC0-60min producing half maximal effect on cGMP/Cr)” value turned out to be 479000 pg·min/mL. Also, the “Emax, maximum postdose increase in urine cGMP/Cr” value in data set [3] (Emax model (h = 1) vs visit-matched Cmax, phase III, 15 µg/kg, MPE (95% CI)) was 18,160 (13,800–22,600) pmol/mg Cr. Moreover, the “maximum change from pre-dose cGMP/Cr of one patient” value in [3] (phase II, initial 6 months, visit-matched, the single patient with high exposure) came to 8190 pmol/mg Cr. The “EC50 (AUC0-t producing half maximal effect on cGMP/Cr)” value in [3] (sigmoid Emax model vs visit-matched AUC0-t, initial 6 months of phase II, MPE) is 222000 pg·min/mL. Further, the “sustained mean increase in annualized growth velocity (AGV) above baseline” value in data set [4] is given as 1.55 cm/year. Also, the “increase in vosoritide exposure with dose” value in data set [5] (doses from 2.5 to 30 μg/kg) is recorded as “greater than proportional”. In data set [5] (human, plasma, sc, 2.5 ug/kg), the concentration peaked (Cmax) at 0.549 ng/mL and the Tmax is 5 min. In data set [5] (human, plasma, sc, 7.5 ug/kg), the Cmax worked out at 1.36 ng/mL and the Tmax was 13.7 min. Also, in [5] (human, plasma, sc, 15 ug/kg), the CL/F stood at 83.7 mL/min/kg, the Cmax worked out at 4.75 ng/mL, the Tmax is 15.8 min and the Vd/F worked out at 2.56 L/kg. Further, the half-life in [5] (human, plasma, sc, 15 ug/kg) is 24.4 min. Besides, the Cmax in [5] (human, plasma, sc, 30 ug/kg) was determined as 16.8 ng/mL. In data set [5] (phase II, single patient with high exposure, left out of the figure), the “Cmax at one visit of one patient” value was found to be 839 ng/mL. The “impact of sex on plasma Cmax or AUC0-60min” value in data set [6] was “no apparent impact”. For the same compound, the “accumulation with once-daily dosing” value in data set [6] (15 µg/kg s.c. once daily, 52 weeks) is reported as “No evidence of accumulation”. This compound also yielded a Vz/F in [6] (15 µg/kg s.c. once daily, Week 52, plasma ECLA, NCA, mean) of 2.91 L/kg. The “relationship of plasma AUC0-60min with body weight and age” value in data set [6] (linear regression, p < 0.001) is listed as “positively correlated”. The “correlation between plasma exposure and change in AGV” value in data set [7] (phase II, 24 months of daily dosing, 15 and 30 µg/kg, linear regression, p = 0.34 for Cmax, p = 0.50 for AUC0-60min) is reported as “no significant correlation”. Further, the “change in annualized growth velocity from baseline to day 183 of one patient” value in data set [7] (setting [10]) was determined as 3.56 cm/year. The “relationship between exposure and changes in AGV” value in data set [7] (phase III, 15 µg/kg, baseline to week 52, linear regression, p = 0.52 for Cmax, p = 0.54 for AUC0-60min) is “lack of relationship”. Further, in data set [7] (sigmoid Emax model vs individual mean AUC0-t, baseline to day 183, phase II, MPE), the “EC50 (AUC0-t producing half maximal effect), change in AGV” value was 20,500 pg-min/mL. In data set [8], the “impact of serum TAb on plasma exposure of vosoritide (Cmax and AUC0-∞)” value was “no apparent impact”.
Turning to C-type natriuretic peptide [CNP], the half-life in data set [9] is reported as 2.6 min.

In general, Cmax refers to the maximum level reached in the sampled fluid or tissue. The term Tmax denotes the time at which the peak concentration occurs. As usually defined, the CL/F is the apparent clearance, not corrected for the fraction that reaches the circulation. In general, Vd/F refers to the volume of distribution divided by bioavailability. Usually half-life stands for the time in which the quantity being followed falls by half.
